Assay results taken from ChEMBL document CHEMBL1806371, “Selenocyanates and diselenides: a new class of potent antileishmanial agents” (Eur J Med Chem, 2011).

Assays:
Leishmania infantum [1] = experiment: Antileishmanial activity against Leishmania infantum MCAN/ES/89/IPZ229/1/89 amastigotes after 24 hrs by microscopy; format: functional, organism-based; details: MCAN/ES/89/IPZ229/1/89, 24 h
In short: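 Axenic L. infantum amastigotes (M199, 10% FCS, pH 5.4, 37 °C) treated in log phase at 1×10^6 parasites/mL for 24 h. Living cells counted by flow cytometry with propidium iodide exclusion, with microscopic observation by phase contrast or fluorescence. At least three independent experiments.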

THP-1 [2] = experiment: Cytotoxicity against human THP1 cells assessed as live cells in neubauer chamber after 24 hrs by trypan blue assay; format: cell-based; details: THP-1, 24 h
Leishmania infantum [3] = experiment: Antileishmanial activity against Leishmania infantum MCAN/ES/89/IPZ229/1/89 promastigotes after 24 hrs […]; format: functional, organism-based; details: MCAN/ES/89/IPZ229/1/89, 24 h
In short: (§1)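 Log-phase L. infantum promastigotes (RPMI-1640, 10% FCS, 25 mM HEPES, pH 7.2, 26 °C) treated at 2×10^6 parasites/mL for 24 h. Screening used 25, 12.5 and 6.25 μM to give percent growth inhibition. Living cells measured by flow cytometry with propidium iodide exclusion. At least three independent experiments.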

Leishmania infantum [4] = experiment: Antileishmanial activity against Leishmania infantum MCAN/ES/89/IPZ229/1/89 amastigotes expressing GFP infected in human THP1 cells assessed as parasite infected cells at 3 uM after 48 hrs by flow cytometry (reference value: 35%); format: functional, THP-1
[5] = Permeability across human Caco2 cells; format: ADME, cell-based; details: Caco-2, read-out: permeability
[6] = Human intestinal absorption in human; format: ADME, organism-based; details: read-out: HIA
In short: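 Values are computed, not measured. Human intestinal absorption (%) and Caco-2 permeability (nm/s) were predicted in silico with the PreADMET program.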

[7] = Selectivity ratio, ratio of IC50 for human Jurkat cells to IC50 for Leishmania infantum MCAN/ES/89/IPZ229/1/89 amastigotes; format: ADME, cell-based; details: read-out: Ratio IC50
In short: (§2)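 Selectivity index is IC50 against Jurkat or THP-1 cells divided by IC50 against L. infantum amastigotes. Host cells were treated in log phase at 4×10^5 cells/mL for 24 h at 37 °C, 5% CO2, at 0.08, 0.4, 2.0, 10.0 and 50.0 μM. Viability was measured by flow cytometry with propidium iodide exclusion.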

Jurkat [8] = experiment: Cytotoxicity against human Jurkat cells assessed as live cells in neubauer chamber after 24 hrs by trypan blue assay; format: cell-based
[9] = Selectivity ratio, ratio of IC50 for human THP1 cells to IC50 for Leishmania infantum MCAN/ES/89/IPZ229/1/89 amastigotes; format: ADME, cell-based; details: THP-1 cells, read-out: Ratio IC50; in short: as §2
THP-1 [10] = experiment: Cytotoxicity against human THP1 cells infected with Leishmania infantum MCAN/ES/89/IPZ229/1/89 at 1 uM by phase contrast microscopy; format: cell-based; details: thp-1, 1 µM
In short: (§3)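 Drug was added to PMA-differentiated THP-1 cells infected with eGFP amastigotes, at 1, 3 and 15 µM, alongside a DMSO control at the highest assay concentration. Propidium iodide was added to a final 5 µg/mL, and cells were examined at once by phase contrast and fluorescence microscopy; PI stains dead cells.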

Leishmania infantum [11] = experiment: Antileishmanial activity against Leishmania infantum MCAN/ES/89/IPZ229/1/89 promastigotes assessed as growth inhibition at 6.25 uM after 24 hrs; format: functional; in short: as §1
Leishmania infantum [12] = experiment: Antileishmanial activity against Leishmania infantum MCAN/ES/89/IPZ229/1/89 promastigotes assessed as growth inhibition at 25 uM after 24 hrs; format: functional; in short: as §1
Leishmania infantum [13] = experiment: Antileishmanial activity against Leishmania infantum MCAN/ES/89/IPZ229/1/89 axenic amastigotes infected expressing GFP in human […] cells assessed as axenic parasite killing at 3 uM after 48 hrs by propidium iodide staining based flow cytometry; format: functional
Jurkat [14] = experiment: Cytotoxicity against human Jurkat cells infected with Leishmania infantum MCAN/ES/89/IPZ229/1/89 at 3 uM by phase contrast microscopy; format: cell-based
Jurkat [15] = experiment: Cytotoxicity against human Jurkat cells infected with Leishmania infantum MCAN/ES/89/IPZ229/1/89 at 3 uM using propidium iodide staining by fluorescence contrast microscopy; format: cell-based
THP-1 [16] = experiment: Cytotoxicity against human THP1 cells infected with Leishmania infantum MCAN/ES/89/IPZ229/1/89 at 1 uM using propidium iodide staining by fluorescence contrast microscopy; format: cell-based; details: thp-1, 1 µM; in short: as §3
Leishmania infantum [17] = experiment: Antileishmanial activity against Leishmania infantum MCAN/ES/89/IPZ229/1/89 amastigotes expressing GFP infected in human THP1 cells assessed as reduction in parasite infection rate at 3 uM after 48 hrs by flow cytometry; format: functional, THP-1; design: scale not given: the % may be the effect or the level left
THP-1 [18] = experiment: Cytotoxicity against human THP1 cells infected with Leishmania infantum MCAN/ES/89/IPZ229/1/89 at 3 uM; format: cell-based; details: thp-1, 3 µM
Jurkat [19] = experiment: Cytotoxicity against human Jurkat cells infected with Leishmania infantum MCAN/ES/89/IPZ229/1/89 at 1 uM using propidium iodide staining by fluorescence contrast microscopy; format: cell-based
THP-1 [20] = experiment: Cytotoxicity against human THP1 cells infected with Leishmania infantum MCAN/ES/89/IPZ229/1/89 at 3 uM using propidium iodide staining by fluorescence contrast microscopy; format: cell-based; details: thp-1, 3 µM; in short: as §3
Leishmania infantum [21] = experiment: Antileishmanial activity against Leishmania infantum MCAN/ES/89/IPZ229/1/89 amastigotes expressing GFP infected in human THP1 cells assessed as parasite infected cells after 48 hrs by flow cytometry (reference value: 35%); format: functional, THP-1
Leishmania infantum [22] = experiment: Antileishmanial activity against Leishmania infantum MCAN/ES/89/IPZ229/1/89 promastigotes assessed as growth inhibition at 12.5 uM after 24 hrs; format: functional; in short: as §1
Leishmania infantum [23] = experiment: Antileishmanial activity against Leishmania infantum MCAN/ES/89/IPZ229/1/89 axenic amastigotes infected in human THP1 cells expressing GFP assessed as complete killing of parasite at 3 uM after 48 hrs by propidium iodide staining based flow cytometry; format: functional, THP-1
THP-1 [24] = experiment: Cytotoxicity against human THP1 cells infected with Leishmania infantum MCAN/ES/89/IPZ229/1/89 at 3 uM by phase contrast microscopy; format: cell-based; details: thp-1, 3 µM; in short: as §3
Jurkat [25] = experiment: Cytotoxicity against human Jurkat cells infected with Leishmania infantum MCAN/ES/89/IPZ229/1/89 at 1 uM by phase contrast microscopy; format: cell-based

Compound `CCCCCCCCCCCCCCCCCCOCC(COP(=O)([O-])OCC[N+](C)(C)C)OC` (configuration not stated) [EDELFOSINE] has an IC50 (Leishmania infantum [1]) of 0.82 µM, an IC50 (THP-1 [2]) of 4.96 µM and an IC50 (Leishmania infantum [3]) of 3.65 µM. It also gave an Activity (Leishmania infantum [4]) of 5%, a Papp [5] of 39.4 nm/s and a Fa [6] of 98.4%. It also gave a selectivity ratio [7] of 15, an IC50 (Jurkat [8]) of 12.2 µM and a selectivity ratio [9] of 6.

With `Nc1ccc([Se][Se]c2ccc(N)cc2)cc1` the Activity (THP-1 [10]) was “Non-toxic”, the GI (Leishmania infantum [11]) was 95.8% and the GI (Leishmania infantum [12]) was 98%. For the same compound, the IC50 (THP-1 [2]) was 14 µM, the IC50 (Leishmania infantum [3]) was 0.96 µM and the Papp [5] was 22.9 nm/s. The Activity (Leishmania infantum [13]) was 100%, the Fa [6] was 97.6% and the Activity (Jurkat [14]) was “Non-toxic”. For the same compound, the Activity (Jurkat [15]) was “Non-toxic”, the Activity (THP-1 [16]) was “Non-toxic” and the Activity (Leishmania infantum [17]) was 74%. The Activity (THP-1 [18]) was “Non-toxic”, the selectivity ratio [7] was 32 and the Activity (Jurkat [19]) was “Non-toxic”. The Activity (THP-1 [20]) was “Non-toxic”, the Activity (Leishmania infantum [21]) was 9% and the GI (Leishmania infantum [22]) was 97.6%. It also gave an IC50 (Jurkat [8]) of 12.1 µM, an Activity (Leishmania infantum [23]) of 100% and a selectivity ratio [9] of 24. For the same compound, the Activity (THP-1 [24]) was “Non-toxic” and the Activity (Jurkat [25]) was “Non-toxic”.
